Source: publication PMC7003992 (Journal of medicinal chemistry, 2019)
Read-outs that look alike come from different tables or passages of the source.

Tests used:
NTR1 [1] = biological target: T1, NTR1 (Homo sapiens, UniProt P30989); experiment: β-Arrestin2-GFP NTR1 high content assay; assay type: cell-based
Target sequence in this assay (P30989 whole entry, species assumed): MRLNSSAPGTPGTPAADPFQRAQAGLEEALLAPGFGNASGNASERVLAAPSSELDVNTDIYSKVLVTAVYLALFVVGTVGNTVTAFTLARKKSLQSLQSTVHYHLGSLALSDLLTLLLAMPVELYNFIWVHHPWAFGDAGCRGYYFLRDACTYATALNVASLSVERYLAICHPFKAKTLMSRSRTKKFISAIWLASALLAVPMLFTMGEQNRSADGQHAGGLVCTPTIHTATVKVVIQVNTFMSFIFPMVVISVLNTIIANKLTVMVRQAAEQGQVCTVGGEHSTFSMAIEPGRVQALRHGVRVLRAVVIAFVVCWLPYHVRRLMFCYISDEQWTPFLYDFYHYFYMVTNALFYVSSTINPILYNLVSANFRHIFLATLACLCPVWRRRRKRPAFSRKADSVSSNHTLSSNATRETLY

NTR1 [2] = biological target: T1, NTR1; conditions: cited from earlier work
Target sequence in this assay (P30989 whole entry, species assumed): as above

GPR55 = GPR55 (Homo sapiens, UniProt Q9Y2T6); experiment: GPCR cross reactivity, high-content assay format; assay type: cell-based
NTR1 [3] = biological target: T1, NTR1; experiment: [125I]-NT radioligand binding to cell membranes; conditions: [125I]-NT 0.02 nM, increasing concentrations of compound
Target sequence in this assay (P30989 whole entry): as the sequence (P30989 whole entry, species assumed) above

mouse NTR = mouse NTR (Mus musculus, UniProt O88319); experiment: [125I]-NT radioligand binding to cell membranes; conditions: [125I]-NT 0.02 nM
GPR35 = GPR35 (Homo sapiens, UniProt Q9HC97); experiment: GPCR cross reactivity, high-content assay format; assay type: cell-based
[4] = test system: dopamine transporter knockout (DAT−/−) mice; experiment: Open field locomotor activity in dopamine transporter knockout mice; assay type: in vivo, mouse; conditions: 2 hr post-treatment
Outline: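 Male and female DAT KO mice on a C57BL/6J background, 12–24 wk, 18–30 g, age- and sex-matched, randomised, tested early in the light cycle. After 30 min open-field acclimation, dosed at 10 ml/kg i.p. (vehicle 4% DMSO in saline) or p.o. as HCl salt in distilled water (after 5 daily water-gavage habituations). Infrared beam-break horizontal distance in 5-min bins; total summed 30–150 min.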

K-opioid = K-opioid (Homo sapiens, UniProt P41145); experiment: GPCR cross reactivity, high-content assay format; assay type: cell-based
NTR1 [5] = biological target: T1, NTR1; experiment: Ca2+ flux assay; assay type: cell-based
Target sequence in this assay (P30989 whole entry, species assumed): as above

NTR2 [6] = biological target: T2, NTR2 (Homo sapiens, UniProt O95665); experiment: NTR2 counterscreen, same high-content β-arrestin format; assay type: cell-based; conditions: high-content assay format
Target sequence in this assay (O95665 whole entry, species assumed): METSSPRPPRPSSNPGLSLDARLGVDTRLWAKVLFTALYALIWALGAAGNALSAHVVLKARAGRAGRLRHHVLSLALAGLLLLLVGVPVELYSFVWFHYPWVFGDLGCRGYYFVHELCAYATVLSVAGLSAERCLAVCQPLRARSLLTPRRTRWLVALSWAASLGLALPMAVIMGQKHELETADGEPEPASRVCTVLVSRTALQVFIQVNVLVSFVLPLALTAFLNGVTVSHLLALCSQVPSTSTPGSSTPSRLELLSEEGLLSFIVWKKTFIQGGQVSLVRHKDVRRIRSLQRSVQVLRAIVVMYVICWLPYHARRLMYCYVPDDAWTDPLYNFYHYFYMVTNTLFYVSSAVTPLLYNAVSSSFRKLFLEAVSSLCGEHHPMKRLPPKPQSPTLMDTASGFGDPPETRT

NTR2 [7] = biological target: T2, NTR2; experiment: [125I]-NT radioligand binding to cell membranes; conditions: [125I]-NT 0.02 nM
Target sequence in this assay (O95665 whole entry): as the sequence (O95665 whole entry, species assumed) above

[8] = Adverse effects in dosed animals; assay type: in vivo; conditions: animals dosed in the DAT knockout mouse study

Chain of mouse NTR (O88319 whole entry): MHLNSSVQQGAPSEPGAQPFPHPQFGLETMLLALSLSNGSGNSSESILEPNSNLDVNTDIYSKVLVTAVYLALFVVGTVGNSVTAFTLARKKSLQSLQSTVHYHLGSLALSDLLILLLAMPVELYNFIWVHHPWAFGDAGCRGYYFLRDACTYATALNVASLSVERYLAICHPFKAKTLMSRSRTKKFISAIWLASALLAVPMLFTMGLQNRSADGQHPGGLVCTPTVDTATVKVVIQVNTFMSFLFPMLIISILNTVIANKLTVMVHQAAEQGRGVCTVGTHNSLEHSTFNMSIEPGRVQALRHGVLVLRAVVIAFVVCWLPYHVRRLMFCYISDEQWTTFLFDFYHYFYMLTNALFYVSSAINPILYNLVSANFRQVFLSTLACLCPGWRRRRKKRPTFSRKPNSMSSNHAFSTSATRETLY
Chain of K-opioid (P41145 whole entry): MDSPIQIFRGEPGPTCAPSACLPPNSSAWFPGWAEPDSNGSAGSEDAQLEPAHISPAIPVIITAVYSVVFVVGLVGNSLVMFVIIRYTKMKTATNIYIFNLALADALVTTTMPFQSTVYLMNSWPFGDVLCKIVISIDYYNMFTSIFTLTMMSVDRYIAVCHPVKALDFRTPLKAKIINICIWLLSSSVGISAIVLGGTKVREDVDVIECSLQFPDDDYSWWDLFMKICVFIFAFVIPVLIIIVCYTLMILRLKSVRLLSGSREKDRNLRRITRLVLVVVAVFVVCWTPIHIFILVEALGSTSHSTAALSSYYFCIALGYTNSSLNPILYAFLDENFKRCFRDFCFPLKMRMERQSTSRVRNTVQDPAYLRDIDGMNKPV
Chain of GPR55 (Q9Y2T6 whole entry, species assumed): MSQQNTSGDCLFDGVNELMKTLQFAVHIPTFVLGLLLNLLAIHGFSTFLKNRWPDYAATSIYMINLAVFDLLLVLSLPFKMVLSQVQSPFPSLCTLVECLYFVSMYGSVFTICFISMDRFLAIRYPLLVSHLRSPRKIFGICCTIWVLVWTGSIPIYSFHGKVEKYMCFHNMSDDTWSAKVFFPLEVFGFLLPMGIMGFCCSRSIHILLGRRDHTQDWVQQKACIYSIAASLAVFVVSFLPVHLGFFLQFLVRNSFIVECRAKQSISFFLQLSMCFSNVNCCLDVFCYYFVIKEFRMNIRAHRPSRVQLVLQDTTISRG
Chain of GPR35 (Q9HC97 whole entry, species assumed): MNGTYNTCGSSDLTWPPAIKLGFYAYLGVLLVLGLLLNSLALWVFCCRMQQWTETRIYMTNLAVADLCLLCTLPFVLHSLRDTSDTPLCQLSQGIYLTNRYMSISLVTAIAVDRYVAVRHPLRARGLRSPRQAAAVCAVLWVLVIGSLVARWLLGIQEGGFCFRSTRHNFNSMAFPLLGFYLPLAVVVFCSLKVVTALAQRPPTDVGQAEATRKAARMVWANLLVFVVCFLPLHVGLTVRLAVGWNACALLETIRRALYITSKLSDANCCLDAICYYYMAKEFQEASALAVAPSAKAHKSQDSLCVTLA

COc1cc2nc(C3CC3)nc(C3CCN(c4ccccc4OC)CC3)c2cc1OC [19a]
EC50 (β-Arrestin2-GFP NTR1 potency) (NTR1 [1]; relative to the EC100 (100 nM) of the NT(8–13) peptide control, average ± SEM (n=4 unless otherwise noted in parentheses)): not active

COc1cc2nc(C3CC3)nc(N3CCN(c4ccccc4OC)CC3)c2cc1OC [compound 7]
activity in Ca2+ flux assay, compound alone (NTR1 [2]): no activity | Emax (NTR1 [1]): 100%

COc1ccccc1C1CCN(c2nc(C3(F)CC3)nc3ccc(N(C)CCO)cc23)CC1 [compound 18, 2-({2-(1-Fluoro-cyclopropyl)-4-[4-(2-methoxy-phenyl)-piperidin-1-yl]-quinazolin-6-yl}-methyl-amino)-ethanol]
cross reactivity (GPR55): no cross reactivity | enhancement of neurotensin peptide binding (NTR1 [3]): significant enhancement | enhancement of neurotensin peptide binding (mouse NTR): significant enhancement | cross reactivity (GPR35): no cross reactivity | effect on basal hyperlocomotion ([4]; IP dosing, 12 mg/kg): attenuated hyperlocomotion | effect on basal hyperlocomotion ([4]; PO dosing, 10, 30 or 100 mg/kg as the HCl salt): attenuated hyperlocomotion | cross reactivity (K-opioid): no cross reactivity | activity in Ca2+ flux assay, compound alone (NTR1 [5]; compound alone, without NT): no activity | shift of the NT EC50 in the Ca2+ flux assay (NTR1 [5]; rightward shift in the presence of 2.15 μM compound): > 30 fold | cross reactivity (NTR2 [6]): no cross reactivity | enhancement of neurotensin peptide binding (NTR2 [7]): but not human NTR2 | adverse effects in dosed animals [8]: did not show any adverse effects | effect on the potency of NT in the NTR1 high-content (β-arrestin2-GFP) assay (NTR1 [1]; 18 (SBI-553) 0.5−356 nM): no effect
